Assay results from different studies.
Target: Aurora kinase A (AURKA, Homo sapiens, UniProt O14965)
Residues used in one study (O14965 1-403): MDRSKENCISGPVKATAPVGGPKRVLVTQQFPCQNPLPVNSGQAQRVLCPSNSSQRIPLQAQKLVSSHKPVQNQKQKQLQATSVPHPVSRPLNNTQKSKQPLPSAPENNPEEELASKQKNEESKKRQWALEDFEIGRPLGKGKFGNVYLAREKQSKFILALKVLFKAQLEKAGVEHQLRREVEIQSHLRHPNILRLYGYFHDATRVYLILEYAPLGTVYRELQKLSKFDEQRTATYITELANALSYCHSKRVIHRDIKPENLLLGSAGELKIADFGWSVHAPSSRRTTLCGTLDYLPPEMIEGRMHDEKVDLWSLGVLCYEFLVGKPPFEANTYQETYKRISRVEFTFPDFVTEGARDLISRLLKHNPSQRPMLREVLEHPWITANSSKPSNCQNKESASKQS

| Structure (SMILES) | assay | conditions | remaining binding [%] |
| --- | --- | --- | --- |
| CCN1CCN(Cc2ccc(C(=O)Nc3ccc(C)c(Oc4ccc5c(c4)CC(=O)N5)c3)cc2C(F)(F)F)CC1 | binding, competition with immobilised ligand | 1 µM | 100 |
| O=C(c1ccc(Nc2ncc(Cl)c(-c3ccc(Cl)s3)n2)cc1)N1CCC(N2CCCC2)CC1 | binding, competition with immobilised ligand | 1 µM | 1.9 |
| c1cncc(-c2cccc(Nc3nccc(NC4CCCCC4)n3)c2)c1 | binding, competition with immobilised ligand | 10 µM | 5.9 |
| N[C@@H]1CCN(c2nccc(-c3cnn4ncccc34)n2)C1 | binding | 1 µM | 100 |
| O=C(Nc1c[nH]nc1C(=O)NC1CCNCC1)c1cc(F)cc(F)c1 | binding, competition with immobilised ligand | 1 µM | 100 |
| CC(C)(C)c1ccc(-c2nc(CBr)nn2-c2cccc(O)c2)cc1 | cell-free assay, competition with immobilised ligand | 10 µM | 91 |
| O=C(NCCCN1CCOCC1)c1ccc(Nc2nccc(-c3cc4ccccc4s3)n2)cc1 | binding, competition with immobilised ligand | 1 µM | 55 |
| COc1ncc2cc3ccccc3nc2c1C#N | cell-free assay, competition with immobilised ligand | 5 µM | 100 |
| O=C(NCCCN1CCOCC1)c1ccc(Nc2ncc(Cl)c(-c3ccc(Cl)s3)n2)cc1 | binding, competition with immobilised ligand | 1 µM | 12 |
| FC(F)(F)c1ccc2c(c1)nc(-c1cccnc1)n2C1CC1 | cell-free assay, competition with immobilised ligand | 1 µM | 98 |
| C[C@@H]1CN(c2ccc3ncc(-c4ccc5[nH]nc(C6CC6)c5c4)n3n2)C[C@H](C)O1 | binding, competition with immobilised ligand | 0.5 µM | 85 |
| Nc1cnc(N2CCc3cc(S(=O)(=O)Nc4c(F)cc(Cl)cc4F)cc(N4CCCC4=O)c32)nc1 | cell-free assay, competition with immobilised ligand | 1 µM | 100 |
| CNC(=O)[C@@H]1CC[C@@H](n2c(-c3ccc4cnccc4c3)nc3ccc(C(=O)NCc4cccc(C(N)=O)c4)cc32)C1 | binding, competition with immobilised ligand | 1 µM | 100 |
| CC1CCCN1c1nccc(-c2cnn3ncccc23)n1 (stereo not shown) | binding | 1 µM | 87 |
| COc1ccc2cc(OCC3(C(=O)O)CN(C(=O)c4ccc(F)cc4)C3)ccc2c1 | cell-free assay, competition with immobilised ligand | 1 µM | 100 |
| C[C@@H]1CCN(c2nccc(-c3cnn4ncccc34)n2)C1 | binding | 1 µM | 92 |
| C[C@H](c1ccc(F)cc1)N(Cc1cccc(C(=O)O)c1)C(=O)c1cnc2ccccc2c1 | cell-free assay, competition with immobilised ligand | 1 µM | 100 |
| c1cnn2ncc(-c3ccnc(N4CCC45COC5)n3)c2c1 | binding | 1 µM | 90 |
| C[C@@H](c1ccc(-n2cnc3c(N)ncnc32)cc1)N1CCc2nn(C)c(Cc3ccccc3)c2C1=O | binding, competition with immobilised ligand | 0.1 µM | 73 |
| O=C(Nc1cccnn1)N1CC(C/C=C/c2cncc(Oc3ccc(C(F)(F)F)cn3)n2)C1 | cell-free assay, competition with immobilised ligand | 1 µM | 100 |
| COc1cnc(Nc2cccc(S(N)(=O)=O)c2)nc1N1CCN(c2ccccc2)C(=O)C1 | binding, competition with immobilised ligand | 1 µM | 80 |
| O=C(NCc1ncc(C(F)(F)F)cc1Cl)c1ccc2c(c1)C1(CCS(=O)(=O)CC1)[C@@H](C1CC1)N2S(=O)(=O)c1ccc(F)cc1 | cell-free assay, competition with immobilised ligand | 1 µM | 81 |
| F[C@@H]1CCN(c2nccc(-c3cnn4ncccc34)n2)C1 | binding | 1 µM | 91 |
| COc1cc(-c2cn(C3CCc4ccccc4N(CC(F)(F)F)C3=O)nn2)ccc1-n1ccc(C)n1 (stereo not shown) | cell-free assay, competition with immobilised ligand | 1 µM | 58 |
| CN(CCCC(F)(F)F)c1nccc(-c2cnn3ncccc23)n1 | binding | 1 µM | 90 |
